According to ChEMBL document CHEMBL1139465, “Synthesis, molecular modeling studies, and selective inhibitory activity against monoamine oxidase of 1-thiocarbamoyl-3,5-diaryl-4,5-dihydro-(1H)- pyrazole derivatives” (J Med Chem, 2005):

Tests used:
[1] = target: T1, Amine oxidase [flavin-containing] A (Bos taurus, UniProt P21398); experiment: Inhibition of bovine brain mitochondria MAOA
T1 sequence (P21398 whole entry): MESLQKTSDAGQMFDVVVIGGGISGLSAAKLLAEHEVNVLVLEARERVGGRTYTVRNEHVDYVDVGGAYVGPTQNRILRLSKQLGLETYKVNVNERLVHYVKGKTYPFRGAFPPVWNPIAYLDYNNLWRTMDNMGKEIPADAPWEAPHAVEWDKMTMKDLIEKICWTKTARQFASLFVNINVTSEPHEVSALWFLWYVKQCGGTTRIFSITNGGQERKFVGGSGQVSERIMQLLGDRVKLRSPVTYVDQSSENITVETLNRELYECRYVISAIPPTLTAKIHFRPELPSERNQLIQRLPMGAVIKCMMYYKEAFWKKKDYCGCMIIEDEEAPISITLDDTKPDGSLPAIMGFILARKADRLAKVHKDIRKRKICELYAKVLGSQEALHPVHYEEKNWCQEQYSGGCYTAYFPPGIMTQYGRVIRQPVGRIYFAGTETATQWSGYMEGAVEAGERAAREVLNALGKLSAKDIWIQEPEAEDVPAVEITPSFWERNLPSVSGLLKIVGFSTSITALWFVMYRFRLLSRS
Method in brief: (§1)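 Beef brain mitochondria isolated per Basford, 6 mg/mL, in 0.25 M potassium phosphate pH 7.4. Preincubation 30 min at 38 °C with 0.5 µM L-deprenyl (MAO-A) or 0.05 µM clorgyline (MAO-B). Inhibitor in DMSO, […]. Kynuramine at four final levels, 5 µM–0.1 mM, 30 min at 38 °C. Perchloric acid stop, fluorimetric read. Ki from Dixon plots; ≥3 experiments in duplicate.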

Bos taurus [2] = species: Bos taurus; experiment: Selectivity index, ratio of Ki for MAOB to Ki for MAOA in bovine brain mitochondria
Method in brief: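 SI computed as Ki(MAO-B)/Ki(MAO-A). Both Ki values are from the fluorimetric kynuramine assay on bovine brain mitochondria, with isoforms isolated by L-deprenyl or clorgyline preincubation. Ki from Dixon plots; means of at least three experiments.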

Bos taurus [3] = species: Bos taurus; experiment: Selectivity index, ratio of Ki for MAOA to Ki for MAOB in bovine brain mitochondria
[4] = target: T2, Amine oxidase [flavin-containing] B (Bos taurus, UniProt P56560); experiment: Inhibition of bovine brain mitochondria MAOB; method in brief: as §1
T2 sequence (P56560 whole entry): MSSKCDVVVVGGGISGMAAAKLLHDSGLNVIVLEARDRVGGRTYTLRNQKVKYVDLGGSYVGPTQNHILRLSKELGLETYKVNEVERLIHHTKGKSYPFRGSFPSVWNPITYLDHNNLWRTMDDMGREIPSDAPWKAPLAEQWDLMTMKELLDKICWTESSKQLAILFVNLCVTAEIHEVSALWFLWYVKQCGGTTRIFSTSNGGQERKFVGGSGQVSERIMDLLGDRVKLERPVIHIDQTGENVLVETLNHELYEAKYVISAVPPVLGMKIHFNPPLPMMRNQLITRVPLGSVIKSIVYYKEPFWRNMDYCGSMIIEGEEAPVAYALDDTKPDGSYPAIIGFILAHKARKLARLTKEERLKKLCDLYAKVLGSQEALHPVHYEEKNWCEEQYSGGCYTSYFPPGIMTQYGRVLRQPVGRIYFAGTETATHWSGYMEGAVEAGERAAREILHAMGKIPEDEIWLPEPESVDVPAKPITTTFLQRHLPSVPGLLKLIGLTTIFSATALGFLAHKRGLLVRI

SMILES	Ki [1]	Ratio Ki (Bos taurus [2])	Ratio Ki (Bos taurus [3])	Ki [4]
Cc1ccc(C2=NN(C(N)=S)C(c3ccco3)C2)cc1 (stereo unspecified)	4 nM	42.5	0.02	170 nM
Cc1ccc(C2=NN(C(N)=S)[C@H](c3ccc(Cl)cc3)C2)cc1	50 nM	0.02	50	1 nM
NC(=S)N1N=C(c2cccs2)CC1c1ccc(Cl)cc1 (stereo unspecified)	41 nM	0.14	6.8	6 nM
Cc1ccc(C2=NN(C(N)=S)[C@@H](c3ccc(Cl)cc3)C2)cc1	13 nM	0.2	4.8	2.7 nM
Cc1ccc(C2=NN(C(N)=S)C(c3ccc(C)cc3)C2)cc1 (stereo unspecified)	6 nM	1.6	0.6	10 nM
NC(=S)N1N=C(c2ccc(F)cc2)C[C@@H]1c1ccc(Cl)cc1	12 nM	116	0.008	1400 nM
NC(=S)N1N=C(c2cccs2)CC1c1ccco1 (stereo unspecified)	50 nM	0.4	2.5	20 nM
Cc1ccc(C2CC(c3ccc(F)cc3)=NN2C(N)=S)cc1 (stereo unspecified)	7 nM	7.1	0.14	50 nM
NC(=S)N1N=C(c2ccc(F)cc2)C[C@H]1c1ccc(Cl)cc1	5 nM	480	0.002	2400 nM
NC(=S)N1N=C(c2cccs2)CC1c1cccs1 (stereo unspecified)	27 nM	1.85	0.54	50 nM
NC(=S)N1N=C(c2ccc(F)cc2)CC1c1ccco1 (stereo unspecified)	8 nM	46.2	0.021	370 nM
Cc1ccc(C2CC(c3cccs3)=NN2C(N)=S)cc1 (stereo unspecified)	50 nM	0.2	5	10 nM
Cc1ccc(C2=NN(C(N)=S)C(c3ccc(Cl)cc3)C2)cc1 (stereo unspecified)	31 nM	0.05	20.7	1.5 nM
NC(=S)N1N=C(c2ccc(F)cc2)CC1c1ccc(Cl)cc1 (stereo unspecified)	6 nM	166	0.006	1000 nM
